These results are taken from ChEMBL document CHEMBL1158335, “Synthesis and evaluation of some new benzimidazole derivatives as potential antimicrobial agents” (2009).

Converted amounts (≈) assume the structure as drawn. The source made the active and inactive calls. No cut-off for these calls is given here.

One assay deals with Candida albicans. As to the kind of experiment: Antifungal activity against Candida albicans MTCC 1637 at 30 ug/ml by cup-plate agar diffusion method. Format: functional. The conditions noted are these: for zone of inhibition at 30 µg/mL: read-out: DIZ. The procedure, abridged: (§1)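 Cup-plate agar diffusion assay against the fungal strains, with amphotericin B as the reference standard.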
A general note: A growth-free zone around the sample is the usual read-out of agar diffusion tests.

For assay [1], the system named is Bacillus subtilis. As to the kind of experiment: Antibacterial activity against Bacillus subtilis MTCC 121 at 100 ug/ml after 24 hrs. Format: functional, organism-based. The procedure, abridged:
(§2)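 Organisms grown overnight at 37 °C in buffered glucose broth. A loopful (5 mm diameter) was added to buffered glucose broth containing the test compound and incubated at 37 °C for 24 h. Growth was scored against the untreated control as total inhibition, poor, medium or confluent growth.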

The test system of assay [2] is Escherichia coli. In words: Antibacterial activity against Escherichia coli ATCC 25922 at 500 ug/ml after 24 hrs. Format: functional, organism-based. The method in brief: as §2
In another assay the test system is Aspergillus niger. In words: Antifungal activity against Aspergillus niger AIIMS isolate at 30 ug/ml by cup-plate agar diffusion method. The assay is classed as functional. Conditions: for zone of inhibition at 30 µg/mL: read-out: DIZ. The method in brief:
as §1

Assay [3] relates to Bacillus subtilis. As to the kind of experiment: Antibacterial activity against Bacillus subtilis MTCC 121 at 1 ug/ml after 24 hrs. The assay is classed as functional, organism-based. The procedure, abridged: as §2
The test system of assay [4] is Escherichia coli. In words: Antibacterial activity against Escherichia coli ATCC 25922 after 24 hrs. Format: functional. The conditions noted are these: ATCC 25922, 24 h.
For assay [5], the system named is Bacillus subtilis. As to the kind of experiment: Antibacterial activity against Bacillus subtilis MTCC 121 at 500 ug/ml after 24 hrs. The assay is classed as functional, organism-based. The method in brief:
as §2

Assay [6] concerns Bacillus subtilis. As to the kind of experiment: Antibacterial activity against Bacillus subtilis MTCC 121 after 24 hrs. Format: functional. The conditions noted are these: MTCC 121, 24 h.
Assay [7] has as its system Escherichia coli. As to the kind of experiment: Antibacterial activity against Escherichia coli ATCC 25922 at 1 ug/ml after 24 hrs. The assay is classed as functional, organism-based. The procedure, abridged:
as §2

In assay [8] the test system is Escherichia coli. As to the kind of experiment: Antibacterial activity against Escherichia coli ATCC 25922 at 200 ug/ml after 24 hrs. The assay is classed as functional, organism-based. The method in brief:
as §2

Another assay concerns Aspergillus flavus. In words: Antifungal activity against Aspergillus flavus AIIMS isolate at 30 ug/ml by cup-plate agar diffusion method. The assay is classed as functional. The conditions noted are these: for zone of inhibition at 30 µg/mL: read-out: DIZ. The procedure, abridged: as §1
Assay [9] concerns Bacillus subtilis. As to the kind of experiment: Antibacterial activity against Bacillus subtilis MTCC 121 at 200 ug/ml after 24 hrs. Format: functional, organism-based. The method in brief:
as §2

For assay [10], the system named is Escherichia coli. In words: Antibacterial activity against Escherichia coli ATCC 25922 at 10 ug/ml after 24 hrs. The assay is classed as functional, organism-based. The method in brief: as §2
The test system of assay [11] is Bacillus subtilis. In words: Antibacterial activity against Bacillus subtilis MTCC 121 at 10 ug/ml after 24 hrs. The assay is classed as functional, organism-based. The method in brief:
as §2

In the case of `Cc1nc2ccccc2n1Cc1nnc(/N=C/c2ccc(N)cc2)s1`, the zone of inhibition at 30 µg/mL in the assay with Candida albicans was determined as 16 mm; with Aspergillus niger it was 22 mm; with Aspergillus flavus, 10 mm. Further, the inhibition result in the assay on Bacillus subtilis [1], in the assay with Escherichia coli [2], in the assay on Bacillus subtilis [5], with Escherichia coli [8] and in the assay on Bacillus subtilis [9] was “Active” throughout. Also, the inhibition entry in the assay with Bacillus subtilis [3] and with Escherichia coli [7] was “inactive” each time. For the same compound, the results for the MIC against Escherichia coli [4] and against Bacillus subtilis [6] were 200 µg/mL (≈ 574 µM) and 100 µg/mL (≈ 287 µM), respectively.

Consider `Cc1nc2ccccc2n1Cc1nnc(/N=C/c2ccc(O)cc2)s1`, for which the zone of inhibition at 30 µg/mL in the assay with Candida albicans, in the assay on Aspergillus niger and in the assay on Aspergillus flavus was 16 mm throughout. The inhibition result in the assay on Escherichia coli [2], in the assay with Bacillus subtilis [5], in the assay on Escherichia coli [8] and with Bacillus subtilis [9] was “Active” in each case. For the same compound, the inhibition result with Bacillus subtilis [3] and in the assay with Escherichia coli [7] was “inactive” each time. Further, the MIC with Escherichia coli [4] and against Bacillus subtilis [6] was 200 µg/mL (≈ 572 µM) each time.

Take `Cc1nc2ccccc2n1Cc1nnc(N2C(=O)C(Cl)C2c2ccc(O)cc2)s1` (configuration not stated): the inhibition result with Escherichia coli [10] and with Escherichia coli [7] was “inactive” each time. Besides, the zone of inhibition at 30 µg/mL with Candida albicans, in the assay with Aspergillus niger and with Aspergillus flavus was 16 mm throughout. The inhibition entry in the assay on Escherichia coli [2], with Bacillus subtilis [5] and in the assay with Bacillus subtilis [9] was “Active” in each case. Besides, the MIC (commonly the lowest concentration found to suppress growth) turned out to be 500 µg/mL (≈ 1170 µM) in the assay with Escherichia coli [4] and 200 µg/mL (≈ 470 µM) against Bacillus subtilis [6].

Take `Cc1ccc(C2C(Cl)C(=O)N2c2nnc(Cn3c(C)nc4ccccc43)s2)cc1` (configuration not stated): the zone of inhibition at 30 µg/mL in the assay with Candida albicans is less than 10 mm; in the assay on Aspergillus niger, 10 mm; in the assay with Aspergillus flavus it was 16 mm. The inhibition entry in the assay with Escherichia coli [2] and in the assay with Bacillus subtilis [5] was “Active” each time. In addition, the inhibition entry in the assay with Bacillus subtilis [3], in the assay with Bacillus subtilis [11] and in the assay on Escherichia coli [7] was “inactive” throughout. Further, the MIC against Escherichia coli [4] and against Bacillus subtilis [6] was 500 µg/mL (≈ 1180 µM) in each case.

As to `Cc1nc2ccccc2n1Cc1nnc(N2C(=O)C(Cl)C2c2ccc(N)cc2)s1` (configuration not stated), the zone of inhibition at 30 µg/mL came out at 16 mm in the assay with Candida albicans, 10 mm in the assay on Aspergillus niger and 10 mm with Aspergillus flavus. The inhibition entry with Bacillus subtilis [1], with Escherichia coli [2], in the assay on Bacillus subtilis [5], with Escherichia coli [8] and in the assay on Bacillus subtilis [9] was “Active” throughout. Moreover, the MIC in the assay with Escherichia coli [4] stood at 200 µg/mL (≈ 471 µM); with Bacillus subtilis [6] it was 100 µg/mL (≈ 235 µM). In the assay on Escherichia coli [7], the inhibition entry was “inactive”.

For `COc1ccc(C2C(Cl)C(=O)N2c2nnc(Cn3c(C)nc4ccccc43)s2)cc1` (configuration not stated), the zone of inhibition at 30 µg/mL in the assay with Candida albicans was 10 mm; with Aspergillus niger it was less than 10 mm; with Aspergillus flavus, less than 10 mm. The inhibition result with Escherichia coli [2], in the assay on Bacillus subtilis [5], in the assay on Escherichia coli [8] and in the assay with Bacillus subtilis [9] was “Active” throughout. Also, the inhibition result with Bacillus subtilis [3] and with Escherichia coli [7] was “inactive” in each case. The MIC in the assay with Escherichia coli [4] and against Bacillus subtilis [6] was 200 µg/mL (≈ 455 µM) each time.

Regarding `Cc1nc2ccccc2n1Cc1nnc(N2C(=O)C(Cl)C2c2cccc(O)c2)s1` (configuration not stated), the “diameter of the inhibition zone (DIZ)” value in the assay with Candida albicans, in the assay on Aspergillus niger and with Aspergillus flavus was “inactive” in each case. Further, the inhibition entry with Escherichia coli [2], with Bacillus subtilis [5] and with Bacillus subtilis [9] was “Active” in each case. In addition, the inhibition result in the assay with Bacillus subtilis [3] and in the assay on Escherichia coli [7] was “inactive” each time. For the same compound, the MIC against Escherichia coli [4] was found to be 500 µg/mL (≈ 1170 µM); against Bacillus subtilis [6] it was 200 µg/mL (≈ 470 µM).

For the compound `Cc1nc2ccccc2n1Cc1nnc(/N=C/c2ccccc2)s1`, the zone of inhibition at 30 µg/mL came out at 16 mm in the assay with Candida albicans, 22 mm in the assay with Aspergillus niger and 22 mm with Aspergillus flavus. For the same compound, the inhibition entry in the assay on Bacillus subtilis [1], in the assay on Escherichia coli [2], in the assay on Bacillus subtilis [5], with Escherichia coli [8] and with Bacillus subtilis [9] was “Active” in each case. Also, the inhibition entry in the assay on Bacillus subtilis [3] and with Escherichia coli [7] was “inactive” each time. Further, the MIC was found to be 200 µg/mL (≈ 600 µM) against Escherichia coli [4] and 100 µg/mL (≈ 300 µM) against Bacillus subtilis [6].

For `Cc1nc2ccccc2n1Cc1nnc(/N=C/c2ccccc2O)s1`, the inhibition result in the assay on Escherichia coli [10], with Bacillus subtilis [3] and in the assay on Escherichia coli [7] was “inactive” throughout. The “diameter of the inhibition zone (DIZ)” value in the assay on Candida albicans, with Aspergillus niger and in the assay on Aspergillus flavus was “inactive” in each case. The inhibition result with Bacillus subtilis [1], in the assay on Escherichia coli [2], in the assay with Bacillus subtilis [5], in the assay on Escherichia coli [8] and with Bacillus subtilis [9] was “Active” in each case. Also, the MIC with Escherichia coli [4] came out at 200 µg/mL (≈ 572 µM); in the assay on Bacillus subtilis [6], 100 µg/mL (≈ 286 µM).

On to `Cc1nc2ccccc2n1Cc1nnc(N2C(=O)C(Cl)C2c2ccccc2O)s1` (configuration not stated), for which the zone of inhibition at 30 µg/mL in the assay with Candida albicans amounted to 10 mm; with Aspergillus niger, 16 mm; with Aspergillus flavus it was 10 mm. The inhibition result in the assay on Bacillus subtilis [1], in the assay with Escherichia coli [2], with Bacillus subtilis [5], with Escherichia coli [8] and in the assay with Bacillus subtilis [9] was “Active” throughout. For the same compound, the minimum inhibitory concentration (MIC) with Escherichia coli [4] was 200 µg/mL (≈ 470 µM); with Bacillus subtilis [6], 100 µg/mL (≈ 235 µM). Besides, the inhibition result in the assay with Escherichia coli [7] was “inactive”.

Take `COc1ccc(/C=N/c2nnc(Cn3c(C)nc4ccccc43)s2)cc1`: the inhibition entry with Escherichia coli [10], with Bacillus subtilis [3] and in the assay with Escherichia coli [7] was “inactive” each time. Besides, the zone of inhibition at 30 µg/mL in the assay on Candida albicans was found to be 10 mm; in the assay on Aspergillus niger, 16 mm; in the assay on Aspergillus flavus it was 16 mm. Moreover, the inhibition entry with Bacillus subtilis [1], with Escherichia coli [2], in the assay with Bacillus subtilis [5], in the assay with Escherichia coli [8] and with Bacillus subtilis [9] was “Active” in each case. Further, the MIC was 200 µg/mL (≈ 550 µM) against Escherichia coli [4] and 100 µg/mL (≈ 275 µM) against Bacillus subtilis [6].

`C[C@@H]1[C@H](O)[C@@H](C)/C=C/C=C/C=C/C=C/C=C/C=C/C=C/[C@H](O[C@@H]2O[C@H](C)[C@@H](O)[C@H](N)[C@@H]2O)C[C@@H]2O[C@](O)(C[C@@H](O)C[C@@H](O)[C@H](O)CC[C@@H](O)C[C@@H](O)CC(=O)O[C@H]1C)C[C@H](O)[C@H]2C(=O)O` [AMPHOTERICIN B]: the zone of inhibition at 30 µg/mL with Candida albicans, in the assay on Aspergillus niger and in the assay with Aspergillus flavus was 22 mm each time.
